The record followed here is ChEMBL document CHEMBL3739352, “Anticonvulsant activity, crystal structures, and preliminary safety evaluation of N-trans-cinnamoyl derivatives of selected (un)modified aminoalkanols” (Eur J Med Chem, 2016).

Active and inactive are the calls of the source. The rule behind the calls is not given here.

In data set [1] the test system is Mus musculus. The data set can be described thus: Anticonvulsant activity in albino Carworth Farms No.1 mouse assessed as protection against maximal electroshock-induced seizures at 100 mg/kg, ip after 0.5 hrs. The class given is functional, organism-based. The procedure, abridged: (§1)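 Mouse i.p. screen in Carworth Farms No.1 albino mice at 30, 100 or 300 mg/kg in 0.5% methylcellulose. Testing was at 0.5 and 4 h after injection, by maximal electroshock or by subcutaneous pentetrazol challenge. Scoring was number protected / number used.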
Background: In the maximal electroshock model the usual endpoint is tonic extension of the hind limbs.

Data set [2] concerns Mus musculus. The data set can be described thus: Anticonvulsant activity in albino Carworth Farms No.1 mouse assessed as protection against subcutaneous dosed pentetrazol-induced seizures at 30 mg/kg, ip after 4 hrs. The class given is functional, organism-based. The procedure, abridged: as §1
For data set [3], the system named is Mus musculus. As to the kind of experiment: Anticonvulsant activity in albino Carworth Farms No.1 mouse assessed as protection against subcutaneous dosed pentetrazol-induced seizures at 300 mg/kg, ip after 0.5 hrs. It counts as functional, organism-based. Summed up: as §1
The subject of data set [4] is Salmonella typhimurium. The data set can be described thus: Mutagenicity in Salmonella typhimurium TA98 assessed as mutagenic index at 500 ug/plate by Ames test. The class given is toxicity, organism-based. To be noted: salmonella enterica subsp. enterica serovar typhimurium. On the technique in general: The Ames test uses bacterial strains that need an amino acid and regain growth without it when mutated back.

For data set [5], the system named is Salmonella typhimurium. The data set can be described thus: Mutagenicity in Salmonella typhimurium TA100 assessed as number of revertants at 1000 ug/plate by Ames test (reference value: 77 +/-4). The class given is toxicity, organism-based. To be noted: salmonella enterica subsp. enterica serovar typhimurium. The procedure, abridged:
(§2)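 Salmonella TA100 preincubation Ames assay: overnight-type 12 h broth culture at 37 °C, compound in DMSO at final 4–1000 per plate, top agar with trace histidine, glucose minimal agar, 48 h at 37 °C. Revertant colonies per plate were counted, with a DMSO negative control and a sodium azide positive control. Three independent repetitions were run.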

For data set [6], the system named is Salmonella typhimurium. As to the kind of experiment: Mutagenicity in Salmonella typhimurium TA98 assessed as mutagenic index at 1000 ug/plate by Ames test. The class given is toxicity, organism-based. As to conditions: salmonella enterica subsp. enterica serovar typhimurium.
Data set [7] has as its system Mus musculus. The data set can be described thus: Anticonvulsant activity in albino Carworth Farms No.1 mouse assessed as protection against maximal electroshock-induced seizures at 100 mg/kg, ip after 4 hrs. It counts as functional, organism-based. Summed up:
as §1

Data set [8] deals with Rattus norvegicus. The data set can be described thus: Neurotoxicity in Sprague-Dawley rat at 30 mg/kg, po after 0.25 hrs. To be noted: in vivo. The class given is toxicity, organism-based. The procedure, abridged:
(§3)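 Sprague-Dawley rats were given 30 mg/kg orally in 0.5% methylcellulose. Neurotoxicity was checked at 0.25, 0.5, 1.0, 2.0 and 4 h after dosing. Results are given as number of rats showing neurotoxicity/number tested.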

The subject of data set [9] is Rattus norvegicus. As to the kind of experiment: Anticonvulsant activity in Sprague-Dawley rat assessed as protection against maximal electroshock-induced seizures at 30 mg/kg, po after 0.5 hrs. The class given is functional, organism-based. Summed up:
(§4)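 Sprague-Dawley rats were given 30 mg/kg p.o. in 0.5% methylcellulose. Maximal electroshock was applied at 0.25, 0.5, 1.0, 2.0 and 4 h after dosing. Results are reported as number of rats protected / number tested.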

Data set [10] has as its system Rattus norvegicus. The data set can be described thus: Anticonvulsant activity in Sprague-Dawley rat assessed as protection against maximal electroshock-induced seizures at 30 mg/kg, po after 0.25 hrs. The class given is functional, organism-based. The procedure, abridged: as §4
The test system of data set [11] is Mus musculus. The data set can be described thus: Neurotoxicity in albino Carworth Farms No.1 mouse at 100 mg/kg, ip after 0.5 hrs by rotarod test. To be noted: in vivo. The class given is toxicity, organism-based. Summed up:
(§5)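 Mice (albino Carworth Farms No.1) were dosed i.p. at 30, 100 or 300 mg/kg in 0.5% methylcellulose. They were tested 0.5 and 4 h later on a 1-inch knurled rod rotating at 6 rpm. Neurotoxicity was scored if a mouse could not stay on the rod for at least 1 min in each of three trials. Results are given as animals toxic/animals tested, with deaths noted.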

The subject of data set [12] is Mus musculus. The data set can be described thus: Anticonvulsant activity in albino Carworth Farms No.1 mouse assessed as protection against maximal electroshock-induced seizures at 30 mg/kg, ip after 4 hrs. It counts as functional, organism-based. The procedure, abridged:
as §1

Data set [13] deals with Rattus norvegicus. The data set can be described thus: Neurotoxicity in Sprague-Dawley rat at 30 mg/kg, po after 0.5 hrs. As to conditions: in vivo. The class given is toxicity, organism-based. The procedure, abridged: as §3
Data set [14] has as its system Mus musculus. The data set can be described thus: Neurotoxicity in albino Carworth Farms No.1 mouse at 30 mg/kg, ip after 0.5 hrs by rotarod test. It counts as toxicity, organism-based. As to conditions: in vivo. The procedure, abridged:
as §5

Data set [15] relates to Salmonella typhimurium. The data set can be described thus: Mutagenicity in Salmonella typhimurium TA98 assessed as mutagenic index at 100 ug/plate by Ames test. The class given is toxicity, organism-based. To be noted: salmonella enterica subsp. enterica serovar typhimurium.
Data set [16] relates to Mus musculus. As to the kind of experiment: Anticonvulsant activity in albino Carworth Farms No.1 mouse assessed as protection against subcutaneous dosed pentetrazol-induced seizures at 100 mg/kg, ip after 0.5 hrs. The class given is functional, organism-based. Summed up:
as §1

The test system of data set [17] is Salmonella typhimurium. As to the kind of experiment: Mutagenicity in Salmonella typhimurium TA100 assessed as mutagenic index at 500 ug/plate by Ames test. As to conditions: salmonella enterica subsp. enterica serovar typhimurium. It counts as toxicity, organism-based. Summed up: (§6)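 Ames preincubation test. Strain culture was grown 12 h at 37 °C in nutrient broth, then mixed with compound in DMSO (final 4, 20, 100, 500, 1000 per plate) and buffer in top agar with trace histidine. This was plated on glucose minimal agar for 48 h at 37 °C. Mutagenic index = revertants with compound / DMSO control revertants, from three independent repeats.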

In data set [18] the test system is Salmonella typhimurium. The data set can be described thus: Mutagenicity in Salmonella typhimurium TA1535 assessed as number of revertants at 1000 ug/plate by Ames test (reference value: 10 +/- 3). It counts as toxicity, organism-based. As to conditions: salmonella enterica subsp. enterica serovar typhimurium.
Data set [19] deals with Rattus norvegicus. As to the kind of experiment: Anticonvulsant activity in Sprague-Dawley rat assessed as protection against maximal electroshock-induced seizures at 30 mg/kg, po after 2 hrs. It counts as functional, organism-based. Summed up:
as §4

For data set [20], the system named is Salmonella typhimurium. The data set can be described thus: Mutagenicity in Salmonella typhimurium TA1535 assessed as assessed as mutagenic index at 20 ug/plate by Ames test. It counts as toxicity, organism-based. As to conditions: salmonella enterica subsp. enterica serovar typhimurium. Summed up: as §6
Data set [21] has as its system Salmonella typhimurium. The data set can be described thus: Mutagenicity in Salmonella typhimurium TA1535 assessed assessed as mutagenic index at 100 ug/plate by Ames test. To be noted: salmonella enterica subsp. enterica serovar typhimurium. The class given is toxicity, organism-based.
The subject of data set [22] is Salmonella typhimurium. As to the kind of experiment: Mutagenicity in Salmonella typhimurium TA98 assessed as mutagenic index at 20 ug/plate by Ames test. To be noted: salmonella enterica subsp. enterica serovar typhimurium. The class given is toxicity, organism-based.
In data set [23] the test system is Salmonella typhimurium. As to the kind of experiment: Mutagenicity in Salmonella typhimurium TA98 assessed as mutagenic index at 4 ug/plate by Ames test. It counts as toxicity, organism-based. As to conditions: salmonella enterica subsp. enterica serovar typhimurium.
The nature of data set [24]: Lipophilicity of the compound using 65% methanol in water at 1 mg/ml by RT-TLC analysis. The class given is physicochemical. To be noted: buffer. The procedure, abridged:
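Reversed-phase TLC with a methanol–water mobile phase at the stated methanol content (v/v). Compounds were spotted from 1 mg/mL methanol solutions after 1 h chamber saturation and located under UV light. Rf was measured and RM = log(1/Rf − 1) calculated.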

For data set [25], the system named is Salmonella typhimurium. The data set can be described thus: Mutagenicity in Salmonella typhimurium TA100 assessed as number of revertants at 500 ug/plate by Ames test (reference value: 77 +/-4). It counts as toxicity, organism-based. To be noted: salmonella enterica subsp. enterica serovar typhimurium. The procedure, abridged: as §2

Consider `O=C(/C=C/c1ccccc1)N1CCC(O)CC1`, for which the outcome in the data set on Mus musculus [1] and in the data set on Mus musculus [3] was Active. For the same molecule, the outcome in the data set on Mus musculus [2], in the data set on Mus musculus [7], with Rattus norvegicus [9], in the data set with Rattus norvegicus [10], in the data set with Mus musculus [12] and with Mus musculus [16] was inactive. Also, the outcome with Rattus norvegicus [19] was inactive. For the same molecule, the Activity_index in the data set on Salmonella typhimurium [4] is reported as 1; in the data set on Salmonella typhimurium [6], 0.9; in the data set with Salmonella typhimurium [15], 0.7; in the data set with Salmonella typhimurium [17], 0.9; in the data set with Salmonella typhimurium [20], 0.6; in the data set with Salmonella typhimurium [21], 0.9. Also, the figures for the Activity_index with Salmonella typhimurium [22] and in the data set with Salmonella typhimurium [23] were 0.8 and 1, respectively. Besides, the Activity is on record as 70 with Salmonella typhimurium [5]; “Non-toxic” in the data set with Rattus norvegicus [8]; “Non-toxic” in the data set on Mus musculus [11]; “Non-toxic” in the data set on Rattus norvegicus [13]; “Non-toxic” in the data set with Mus musculus [14]; 5 in the data set on Salmonella typhimurium [18]. Besides, in the data set with Salmonella typhimurium [25], the Activity is 72. In [24], this molecule showed a Rm of 0.18.

Turning to `O=C(/C=C/c1ccccc1)N[C@H]1CCCC[C@@H]1O` (racemic), in the data set with Mus musculus [1], the outcome was Active. The result in the data set with Mus musculus [2], in the data set with Mus musculus [3], in the data set on Mus musculus [7], in the data set with Mus musculus [12] and with Mus musculus [16] was inactive. The Activity_index in the data set on Salmonella typhimurium [4] is reported as 0.8; with Salmonella typhimurium [6], 0.8; in the data set on Salmonella typhimurium [15], 0.9; in the data set with Salmonella typhimurium [17] it was 1; with Salmonella typhimurium [20], 1.4; in the data set on Salmonella typhimurium [21], 0.6. Also, the Activity_index with Salmonella typhimurium [22] came to 0.9; in the data set on Salmonella typhimurium [23] it was 1. In addition, the Activity is 70 in the data set with Salmonella typhimurium [5]; “Toxic” in the data set on Mus musculus [11]; “Non-toxic” in the data set on Mus musculus [14]; 6 with Salmonella typhimurium [18]; 73 in the data set on Salmonella typhimurium [25]. This molecule also returned a Rm in data set [24] of 0.33.

`CCC(CO)NC(=O)/C=C/c1ccccc1` (racemic): the result in the data set with Mus musculus [1], in the data set on Mus musculus [2], in the data set with Mus musculus [7], with Mus musculus [12] and in the data set on Mus musculus [16] was inactive. Further, in the data set with Mus musculus [3], the outcome was Active. The Activity_index in the data set with Salmonella typhimurium [4] was found to be 0.9; in the data set with Salmonella typhimurium [6] it was 0.8; in the data set on Salmonella typhimurium [15], 1; in the data set with Salmonella typhimurium [17] it was 0.9; in the data set on Salmonella typhimurium [20] it was 0.5; in the data set on Salmonella typhimurium [21], 1.4. The Activity_index is 1 in the data set with Salmonella typhimurium [22] and 0.9 in the data set on Salmonella typhimurium [23]. For the same molecule, the Activity is given as 64 with Salmonella typhimurium [5]; “Non-toxic” with Mus musculus [11]; “Non-toxic” in the data set with Mus musculus [14]; 13 with Salmonella typhimurium [18]; 72 in the data set with Salmonella typhimurium [25]. The Rm in data set [24] was 0.25.
